Series [1] is described as follows: melting temperature; fluorescence melt of hairpins on a sequencing array, two-state fit, raised by 9.35 °C to match UV melts. The following applies: sodium 0.088 M. In short, it runs like this:
(§1)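 Cy3 fluorescence of library hairpins on a sequenced MiSeq flow cell, with annealed Cy3 and quencher oligos, was imaged in 50 mM Na-HEPES pH 8.0, 25 mM NaCl in 2.5 °C steps up to 60 °C. Signals were normalised to pre-quench Cy3 and to control variants. Melting temperature and folding enthalpy came from bootstrapped two-state fits, inverse-variance combined over four replicates. Fitted temperatures were raised by 9.35 °C to match UV melts.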

A short description of series [2]: folding enthalpy; higher = less favourable; fluorescence melt of hairpins on a sequencing array, two-state fit. The following applies: sodium 0.088 M. In short, it runs like this:
as §1

In the case of GTCGGGGGAAACCCTGGC (.(.(((....))).).), in series [1], the Tm was 43.9 °C. For the same sequence, the folding enthalpy in series [2] is -21.8 kcal/mol.
Turning to GTCGGGGGAAACTCCGAC (((((.(....).))))), in series [1], the Tm stood at 57.6 °C. Also, in series [2], the folding enthalpy is -44.7 kcal/mol.
For GTCGGTCGAAAGACGAC (((.(((....)))))), in that order: 55.1 °C and -29.2 kcal/mol.
In the same order, the values of GTCGGTGGAAACACCGGC (.(((((....))))).) are 63.2 °C and -23.8 kcal/mol.
As to GTCGGTGGAAACATCGGC (.((.((....)).)).), in series [1], the Tm came to 44.4 °C. For the same sequence, in series [2], the folding enthalpy was -26.2 kcal/mol.
In the same order, the values of GTCGTAACGAAAGTTGAC (((..(((....)))))) are 35.8 °C and -22.4 kcal/mol.
Consider GTCGTACGAAAGTAAGAC (((.(((....))).))), for which the Tm in series [1] worked out at 52.1 °C. For the same sequence, in series [2], the folding enthalpy was -33.2 kcal/mol.
Take GTCGTCCGAAAGGAAGAC (((.(((....))).))): the Tm in series [1] was 55.9 °C. For the same sequence, in series [2], the folding enthalpy was -33 kcal/mol.
Consider GTCGTCGAAAGACCAGAC ((((((....)))..))), for which the Tm in series [1] stood at 34.9 °C. In addition, the folding enthalpy in series [2] is -16.6 kcal/mol.
In the same order, the values of GTCGTCGAAAGACCGGAC ((((((....)))..))) are 37.4 °C and -16.9 kcal/mol.
In the same order, the values of GTCGTCGAAAGACGAGAC ((((((....)))..))) are 49.8 °C and -10.8 kcal/mol.
In the same order, the values of GTCGTCGCGAAAGCGGAC (((..(((....)))))) are 46.5 °C and -10.6 kcal/mol.
For GTCGTCGGAAACGACAAC ((.((((....)))).)), the Tm in series [1] stood at 47.4 °C. Besides, in series [2], the folding enthalpy was -13 kcal/mol.
In the same order, the values of GTCGTCGGAAACGATGGC (.(.(((....))).).) are 46.2 °C and -25.4 kcal/mol.
In the case of GTCGTGACGAAAGTCGAC (((..(((....)))))), the Tm in series [1] worked out at 46.3 °C. The folding enthalpy in series [2] is -16.6 kcal/mol.
GTCGTGGCGAAAGCCGAC (((..(((....)))))): the Tm in series [1] worked out at 54.6 °C. In series [2], the folding enthalpy is -17.2 kcal/mol.
GTCGTGGGAAACTGCGAC ((((..(....)..)))): the Tm in series [1] came to 46.9 °C. Further, in series [2], the folding enthalpy is -18.5 kcal/mol.
In the same order, the values of GTCGTTCGAAAGAATGAC (((.(((....))).))) are 54.9 °C and -42.1 kcal/mol.
In the same order, the values of GTCGTTGGAAACAATGAC (((.(((....))).))) are 48.3 °C and -32.5 kcal/mol.
For GTCGTTGGAAACAGCGAC ((((.((....)).)))), in that order: 52.4 °C and -37.5 kcal/mol.
As to GTCGTTGGAAACGATGAC (((.(.(....).).))), in series [1], the Tm was 49 °C. Further, the folding enthalpy in series [2] was -13.5 kcal/mol.
For GTCGTTTCGAAAGAAGAC (((..(((....)))))), in that order: 28.9 °C and -14 kcal/mol.
For GTCTAAGCGAAAGCTGAC (((..(((....)))))), in that order: 43.1 °C and -17.2 kcal/mol.
In the same order, the values of GTCTAAGGAAACTTAGAC (((((((....))))))) are 51.5 °C and -41.9 kcal/mol.
Consider GTCTACGAAAGTAACGAC ((((((....)))..))), for which, in series [1], the Tm amounted to 31.3 °C. Also, in series [2], the folding enthalpy was -16.4 kcal/mol.
For GTCTACGAAAGTACAGAC ((((((....)))..))), in that order: 33.4 °C and -18.1 kcal/mol.
For GTCTACGAAAGTACGGAC ((((((....)))..))), in that order: 34.1 °C and -12.1 kcal/mol.
With GTCTACGGAAACGCAGAC ((((.((....)).)))), the Tm in series [1] came to 45.1 °C. Moreover, the folding enthalpy in series [2] is -35 kcal/mol.
Turning to GTCTACGGAAACGTAAAC ((.((((....)))).)), the Tm in series [1] turned out to be 27.7 °C. In addition, the folding enthalpy in series [2] was -14.4 kcal/mol.
In the same order, the values of GTCTAGAAATAGAC (((((....))))) are 40.5 °C and -14.9 kcal/mol.
As to GTCTAGACGAAAGTCGAC (((..(((....)))))), the Tm in series [1] is 39.6 °C. The folding enthalpy in series [2] was -13.1 kcal/mol.
In the same order, the values of GTCTAGGCGAAAGCCGAC (((..(((....)))))) are 44.5 °C and -10.8 kcal/mol.
For the sequence GTCTATGCGAAAGCAGAC (((..(((....)))))), in series [1], the Tm came out at 42.1 °C. Besides, in series [2], the folding enthalpy is -16.9 kcal/mol.
Turning to GTCTATTCGAAAGAAGAC (((..(((....)))))), in series [1], the Tm turned out to be 23.8 °C. Also, in series [2], the folding enthalpy is -8.48 kcal/mol.
As for GTCTCACCGAAAGGTGAC (((..(((....)))))), the Tm in series [1] is 36.1 °C. For the same sequence, the folding enthalpy in series [2] is -7.93 kcal/mol.
For GTCTCACGAAAGTGCGAC (((.(((....))).))), in series [1], the Tm was determined as 50.3 °C. Moreover, the folding enthalpy in series [2] was -38.7 kcal/mol.
In the same order, the values of GTCTCACGAAAGTGGGAC (((.(((....))).))) are 60.3 °C and -41.5 kcal/mol.
For GTCTCAGCGAAAGCTGAC (((..(((....)))))), the Tm in series [1] is 36.2 °C. The folding enthalpy in series [2] was -8.27 kcal/mol.
As to GTCTCCGAAAGGACTGAC ((((((....)))..))), the Tm in series [1] stood at 34.4 °C. Also, the folding enthalpy in series [2] is -14.6 kcal/mol.
For GTCTCCGAAAGGAGCGAC ((((((....)))..))), in that order: 53.9 °C and -16.1 kcal/mol.
In the same order, the values of GTCTCCGAAAGGAGGAC ((((((....))).))) are 50.8 °C and -16.4 kcal/mol.
Regarding GTCTCCGGAAACGGAGGC (.(((((....))))).), the Tm in series [1] was determined as 61.7 °C. In addition, the folding enthalpy in series [2] was -25.2 kcal/mol.
For GTCTCGCGAAAGCGTGAC (((.(((....))).))), in that order: 60.7 °C and -28.6 kcal/mol.
In the same order, the values of GTCTCTACGAAAGTAGAC (((..(((....)))))) are 33.2 °C and -11.2 kcal/mol.
For GTCTCTGAAAAGAGAC ((((((....)))))), in series [1], the Tm was determined as 58.1 °C. Also, the folding enthalpy in series [2] is -33.4 kcal/mol.
As for GTCTCTGCGAAAGCAGAC (((..(((....)))))), in series [1], the Tm was found to be 34.3 °C. For the same sequence, the folding enthalpy in series [2] is -8.28 kcal/mol.
As for GTCTGACGAAAGTCCGAC (((.(((....))).))), in series [1], the Tm turned out to be 49 °C. In series [2], the folding enthalpy is -28.5 kcal/mol.
GTCTGACGAAAGTCGAC (((.(((....)))))): in series [1], the Tm was 49 °C. The folding enthalpy in series [2] is -16.9 kcal/mol.
With GTCTGACGAAAGTCGGAC (((.(((....))).))), in series [1], the Tm came out at 62.4 °C. Besides, the folding enthalpy in series [2] is -35.8 kcal/mol.
For GTCTGAGGAAACCCAGAC (((((.(....).))))), in that order: 45.9 °C and -31.8 kcal/mol.
GTCTGAGGAAACTTGGAC (((..((....))..))): the Tm in series [1] is 31.7 °C. Also, the folding enthalpy in series [2] is -15.9 kcal/mol.
In the same order, the values of GTCTGCCCGAAAGGGGAC (((..(((....)))))) are 34.8 °C and -10.9 kcal/mol.
In the same order, the values of GTCTGCGAAAGCACCGAC ((((((....)))..))) are 32.3 °C and -12.7 kcal/mol.
In the same order, the values of GTCTGCGAAAGCACTGAC ((((((....)))..))) are 36.3 °C and -15.1 kcal/mol.
On to GTCTGCGAAAGCAGTGAC ((((((....)))..))), for which the Tm in series [1] turned out to be 40.5 °C. Also, the folding enthalpy in series [2] was -9.57 kcal/mol.
In the same order, the values of GTCTGGCGAAAGCCTGAC (((.(((....))).))) are 62 °C and -26.8 kcal/mol.
Take GTCTGGTCGAAAGACGAC (((..(((....)))))): in series [1], the Tm amounted to 41.5 °C. Moreover, the folding enthalpy in series [2] is -17.2 kcal/mol.
For GTCTGTGAAAACAGAC ((((((....)))))), in that order: 57.8 °C and -36.1 kcal/mol.
Regarding GTCTGTGGAAACACAGAC (((((((....))))))), the Tm in series [1] was 65.1 °C. For the same sequence, the folding enthalpy in series [2] is -50.5 kcal/mol.
In the same order, the values of GTCTTACGAAAGTACGAC (((.(((....))).))) are 43.8 °C and -34.5 kcal/mol.
In the same order, the values of GTCTTACGAAAGTAGGAC (((.(((....))).))) are 48.9 °C and -28.2 kcal/mol.
For GTCTTACGAAAGTATGAC (((.(((....))).))), in series [1], the Tm stood at 48.3 °C. Besides, the folding enthalpy in series [2] was -30.9 kcal/mol.
Regarding GTCTTATCGAAAGATGAC (((..(((....)))))), the Tm in series [1] stood at 28.5 °C. For the same sequence, in series [2], the folding enthalpy was -20.1 kcal/mol.
For GTCTTCGAAAGAAGAGAC ((((((....)))..))), in that order: 36.5 °C and -16.7 kcal/mol.
In the same order, the values of GTCTTCGAAAGAAGCGAC ((((((....)))..))) are 44.7 °C and -20 kcal/mol.
For GTCTTCGAAAGAAGGAC ((((((....))).))), in that order: 41.6 °C and -16.4 kcal/mol.
Take GTCTTCGCGAAAGCGGAC (((..(((....)))))): the Tm in series [1] came out at 30.4 °C. Also, in series [2], the folding enthalpy was -10.6 kcal/mol.
As for GTCTTCTCGAAAGAGGAC (((..(((....)))))), in series [1], the Tm stood at 33.5 °C. Moreover, in series [2], the folding enthalpy is -17.2 kcal/mol.
For GTCTTGGAAACAAGAC ((((((....)))))), in that order: 54.9 °C and -35.3 kcal/mol.
For GTCTTGGCGAAAGCCGAC (((..(((....)))))), in that order: 37.5 °C and -9.96 kcal/mol.
In the same order, the values of GTCTTGGGAAACTGAGAC ((((..(....)..)))) are 35.1 °C and -23.8 kcal/mol.
On to GTCTTTGGAAACGAAGAC (((((.(....).))))), for which the Tm in series [1] is 45 °C. Moreover, the folding enthalpy in series [2] is -30.6 kcal/mol.
In the same order, the values of GTGAAACGAAAGTTACAC (((.(((....))).))) are 46.2 °C and -29.7 kcal/mol.

The values are drawn from the array DNA melting data of Ke et al. (doi:10.1101/2024.01.08.574731).
